RanGTP-Impb inh = inhibitors of RanGTP-importin-beta interaction, primary screen, biochemical, FRET, CFP-Ran, YFP-importin-beta, homogeneous; actives 1.1% (n = 300,000); inhibition, % (test concentration not listed); cell-free CFP-Ran/YFP-importin-beta FRET ratio; Ran GTPase (GTP-bound) - importin-beta complex;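 active = more than half of the replicate wells show a fall in the fluorescence ratio signal beyond about 16%, limit read from the data, passing the limit was not always enough; inconclusive = exactly half of the replicate wells pass the set limit; inactive = fewer than half of replicates pass the limit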;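 also: 0% = DMSO wells and 100% = Ran loaded with GDP instead of GTP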
Runt-SMMHC FRET = inhibitors of RUNX1 Runt–CBFb-SMMHC binding, primary screen, biochemical, FRET, Cerulean-Runt, Venus-CBFb-SMMHC, uHTS; Runt-related transcription factor 1 (Homo sapiens) + Core-binding factor subunit beta …; Cerulean-Runt/Venus-CBFb-SMMHC FRET ratio 530/480, 1 h; inhibition, % at 20 µM; actives 0.74% (n = 220,000); AID 1434, 2008;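 active = mean inhibition across duplicate retests at 20 µM reaching about 50%, limit read from the data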;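 also: 0% = DMSO wells and 100% = wells with excess untagged CBFb-SMMHC; inhibitors lower the FRET ratio by blocking Runt binding to CBFb-SMMHC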
Target sequence (Q01196 whole entry, looked up): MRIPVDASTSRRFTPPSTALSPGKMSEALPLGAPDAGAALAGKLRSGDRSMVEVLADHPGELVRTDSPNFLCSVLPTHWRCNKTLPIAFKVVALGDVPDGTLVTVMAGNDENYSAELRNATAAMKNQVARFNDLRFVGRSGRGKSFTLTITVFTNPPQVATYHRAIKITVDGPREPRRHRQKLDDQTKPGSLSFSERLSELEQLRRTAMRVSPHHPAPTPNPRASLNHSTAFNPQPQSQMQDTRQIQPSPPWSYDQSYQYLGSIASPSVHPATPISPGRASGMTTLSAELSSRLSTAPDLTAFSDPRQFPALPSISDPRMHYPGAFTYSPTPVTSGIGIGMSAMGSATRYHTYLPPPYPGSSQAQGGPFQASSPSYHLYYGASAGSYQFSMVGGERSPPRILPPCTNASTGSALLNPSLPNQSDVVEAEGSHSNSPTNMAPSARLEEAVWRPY
Target sequence (Q13951 whole entry, looked up): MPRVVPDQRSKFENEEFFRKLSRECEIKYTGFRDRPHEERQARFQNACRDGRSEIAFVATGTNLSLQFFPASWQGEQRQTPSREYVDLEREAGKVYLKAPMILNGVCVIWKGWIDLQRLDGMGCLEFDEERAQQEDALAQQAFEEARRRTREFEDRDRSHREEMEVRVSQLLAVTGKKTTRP
Wee1 stabilizer = Wee1 degradation inhibitors, primary screen, cell-based, HeLa, Wee1K328M-luciferase, luminescence; Wee1-like protein kinase (Homo sapiens), P30291; HeLa Luc-Wee1K328M stability; 100% = proteasome inhibitor MG132 effect; reporter increase, % at 5 µM; actives 1.2% (n = 220,000);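 active = activation above the mean of all tested compounds plus 3 SD, set per screening run, cut at about 8.8% in these data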;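 also: cells exposed to compound for 20 h before luminescence read; 0% = DMSO alone and 100% = MG132 at 30 µM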
proKLK7 act = proKLK7 zymogen activators, primary screen, biochemical, fluorescence intensity. actives 0.9% (n = 370,000). activation, % at 7 µM. AID 652039, 2013. purified proKLK7, EDANS-DABCYL substrate fluorescence; 100% is mature enzyme control, 0% vehicle;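 active = activation above the mean of all tested compounds plus 3 SD, computed per campaign excluding outliers beyond control limits, cut at about 13% in these data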
Runt-CBFb FRET = inhibitors of RUNX1 Runt–CBFb binding, primary screen, biochemical, FRET, Cerulean-Runt, Venus-CBFb, uHTS; Runt-related transcription factor 1 (Homo sapiens) + Core-binding factor subunit beta …; Cerulean-Runt/Venus-CBFb FRET ratio 530/480, 1 h; inhibition, % at 20 µM; actives 0.46% (n = 220,000);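 active = inhibition over about 50% at 20 µM in the single-dose screen, limit read from the data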;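 also: 0% = DMSO wells and 100% = excess unlabeled CBFb competitor control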
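test system = Cerulean-tagged RUNX1 Runt domain (FRET donor) fusion protein | reagent = Venus-CBFb binding partner, 100 nM | incubation = protein complex preformed 1 h, compound exposure 1 h, room temperature, dark | detection = FRET fluorescence | read-out basis = loss of energy transfer signal | controls = 5 µM unlabeled CBFb as full-inhibition high control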
AI-2 QS modul = Vibrio harveyi AI-2 quorum sensing modulators, primary screen, JMH597 strain, luminescence/OD600 ratio; actives 0.4% (n = 300,000); activity change, % at 7.5 µM; Vibrio harveyi JMH597 AI-2 luminescence/OD600 ratio, 9 h; hits give low values; strain lacks LuxN and CqsS sensors; 0 = neutral-control median; in the data active = activity change below about -75%, passing the limit was not always enough; inconclusive = no clear call, values can overlap the other calls;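 also: luminescence divided by OD600 gain over 9 h not by final OD600 alone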
Runt-CBFb TRFRET = inhibitors of RUNX1 Runt–CBFb binding, biochemical, TR-FRET | shares compounds with Runt-CBFb FRET | TR-FRET RUNX1 Runt domain-CBFb binding | inhibition, % at 20 µM | actives 20% (n = 480) | AID 1502, 2009; in the data active = inhibition above about 40%
An asterisk follows results filed as active; i = inactive; ? = inconclusive; · = not tested or not shown. Shown are actives, neighbours in structure and some others; about 2.9% of the full set was active somewhere.

SMILES	RanGTP-Impb inh	Runt-SMMHC FRET	Wee1 stabilizer	proKLK7 act	Runt-CBFb FRET	AI-2 QS modul	Runt-CBFb TRFRET
CCC12OC(=N)C(C#N)(C1C)C(C#N)(C#N)C(c1ccccc1)O2 (configuration not stated)	21*	88*	1	12	58*	17	41*
CCOC(=O)c1c(/N=C/N(C)C)sc(/C=N/Nc2ccccc2)c1-c1ccccc1	-14	131*	0	0	71*	9	-12
S=c1nccc(-c2ccc(Cl)cc2)[nH]1	-2	12	-2	0	56*	32	41*
Nc1nc2c(ncn2[C@@H]2O[C@H](C(=O)N[C@H](Cc3ccccc3)C(=O)NCCCc3ccccc3)[C@@H](O)[C@H]2O)c(=O)[nH]1	·	·	·	0	·	·	·
Cc1nn(C)cc1NC(=O)c1cc2nc(-c3ccco3)cc(C(F)(F)F)n2n1	3	6	0	0	2	14	·
Cn1c(NC(=O)/C=C/c2ccc(Cl)c(Cl)c2)cc(=O)n(C)c1=O	-3	0	3	0	-3	21	·
CC(=O)NCCN1C(=O)S/C(=C\c2cccs2)C1=O	-1	2	4	1	2	16	·
COc1ccccc1N(CC(=O)N1CCCCC1C)S(=O)(=O)c1ccc(Cl)cc1 (configuration not stated)	·	·	·	0	·	·	·
COc1ccc(/C=N/N(C)C2=NCCN2)c(OC)c1OC	3	·	·	0	·	10	·
Oc1ccc2ccccc2c1C=NCc1ccccc1	-4	3	3	0	119*	3	17
O=C1NC(Cc2ccc(O)cc2)c2nc3ccc(Br)cc3c(=O)n2-c2ncccc21 (configuration not stated)	·	·	·	1	·	·	·
S=c1nc(-c2cc(Cl)ccc2Cl)[nH][nH]1	-2	40	-4	0	57*	27	-19
COc1ccc(CCNC(=O)CC2SC(N)=NC2=O)cc1OC (configuration not stated)	2	3	-2	-1	2	10	·
COc1ccc(C2CC(=O)N3CN(c4ccccc4F)CSC3=C2C#N)cc1OC (configuration not stated)	-158	87*	3	0	52*	5	17
CC(C)c1ccc(NC(=S)N(C)CCc2ccccn2)cc1	3	-2	-1	0	-2	22	·
CCCCOC(=O)Nc1ccc(S(=O)(=O)Nc2cc(C)nc(C)n2)cc1	-1	2	0	0	-2	7	·
COc1cccc(N2CCN(Cc3nc4scc(-c5ccccc5)c4c(=O)[nH]3)CC2)c1	-10	0	0	-1	2	68	·
CN1CCc2c(sc3ncn4nc(-c5ccccc5O)nc4c23)C1	·	125*	-1	·	57*	·	-2
Oc1ccc(O)c(-c2cnns2)c1	-1	·	5	0	71*	19	-17
NC(=S)N/N=C/c1ccc(-c2cc(Cl)cc(Cl)c2)o1	1	12	-2	0	52*	25	17
CN=C(Nc1cc(C)nn1CCC#N)c1ccc(F)cc1	2	-4	8	1	-1	13	·
O=C(Nc1cccc(Cl)c1)Nc1nccs1	4	-1	-2	-1	-1	8	·
CC(C)CC(=O)NN1CCCCC1	9	0	0	0	75*	9	58*
CCc1ccc(CN2CCC(n3nccc3NC(=O)c3ccccc3Cl)CC2)cc1	4	·	·	1	·	30	·
Cc1ccc(S(=O)(=O)N2CC(O)C[C@H]2C(=O)OCC(=O)N2CCN(c3ccc(F)cc3)CC2)cc1C (some centres not stated)	·	·	·	-1	·	·	·
SMILES	RanGTP-Impb inh	Runt-SMMHC FRET	Wee1 stabilizer	proKLK7 act	Runt-CBFb FRET	AI-2 QS modul	Runt-CBFb TRFRET
O=C(CCSc1ccccn1)c1ccccc1	2	45	-2	0	59*	12	5
Cc1ccc(C(=O)/C=C/C(=O)c2ccc(C)cc2)cc1	3	50	-4	0	54*	-45	19
O=C(NCc1ccco1)c1cccnc1-c1nc2ccccc2s1	4	31	0	0	50*	13	40*
O=S1(=O)c2ccc(N3CCSCC3)cc2Oc2ccccc2CN1Cc1cn(Cc2ccc(F)cc2)nn1	·	·	·	-1	·	·	·
CCC(C)n1c(=N)c(C#N)cc2c(=O)n3cc(C)ccc3nc21 (configuration not stated)	5	·	-1	3	·	10	·
O=C(c1nn2c(C(F)(F)F)cc(-c3ccccc3)nc2c1Cl)N1CCN2CCCC2C1 (configuration not stated)	2	·	·	0	·	15	·
COc1ccc(OC)c(S(=O)(=O)N(C(C)=O)c2ccc3oc(=O)sc3c2)c1	-1	·	-3	1	67*	-3	12
CCC1(C)Cc2c(sc3[nH]c(=O)[nH]c(=O)c23)CS1 (configuration not stated)	6	·	0	1	57*	47	18
Cc1[nH]c2ccccc2c1N=Nc1ccccc1C(=O)O	5	-20	0	1	52*	10	17
Cc1nc2c(C)cccn2c(=O)c1NC(=O)c1ccc2c(c1)OCO2	-2	·	·	-1	·	8	·
O=C1CC(N2CCC(O)(c3ccc(Cl)cc3)CC2)C(=O)N1Cc1ccc(N2CCCC2=O)cc1 (configuration not stated)	2	-3	1	1	66*	9	-13
Cc1nc2cc(NS(=O)(=O)c3ccccc3F)ccc2s1	1	1	-2	-1	1	8	·
COc1ccc(S(=O)(=O)N(C(=O)C(C)C)c2ccc3oc(=O)sc3c2)cc1	0	56*	-2	0	53*	-9	4
O=c1c2ccccc2sc2ccc(Cl)cc12	20*	128*	1	-2	69*	-4	i
O=C(c1cc([N+](=O)[O-])ccc1Cl)N1CCN(Cc2ccccc2)CC1	0	·	·	0	·	-13	·
S=C(NCCCN1CCOCC1)NCCCN1CCOCC1	-1	23	0	0	50*	3	23
OCCNC(=S)Nc1ccc2nsnc2c1	-1	-38	-2	4	2	0	·
